Laboratory results from ChEMBL document CHEMBL1145492, “Comparison of the phosphorylation of 4'-ethynyl 2',3'-dihydro-3'-deoxythymidine with that of other anti-human immunodeficiency virus thymidine analogs” (Antimicrob Agents Chemother, 2007).

Columns and labels:
[1] = biological target: T1, Thymidylate kinase (Homo sapiens) (UniProt P23919); assay: Activity of TMPK in human CEM cells assessed as level of triphosphate metabolites per 10^6 cells at 2 uM after 12 hrs; format: cell-based; details: CCRF-CEM
T1 sequence (whole entry): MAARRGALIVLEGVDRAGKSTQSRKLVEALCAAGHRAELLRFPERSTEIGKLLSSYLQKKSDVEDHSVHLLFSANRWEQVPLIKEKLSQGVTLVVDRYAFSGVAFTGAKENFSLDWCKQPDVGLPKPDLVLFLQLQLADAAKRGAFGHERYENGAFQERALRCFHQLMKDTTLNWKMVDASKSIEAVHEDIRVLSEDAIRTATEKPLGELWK
Outline: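 CEM cells at 10^6/ml in RPMI/10% FBS were exposed to 2 μM radiolabeled nucleoside (75 mCi/mmol) for 12 h. Cells were washed in cold PBS with 20 μM dipyridamole and extracted with 15% TCA on ice for 15 min. Extracts were neutralized with trioctylamine/trichlorotrifluoroethane (45:55). MP, DP and TP were resolved by HPLC, and radioactivity was converted to pmol/10^6 cells. Two independent experiments.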

CCRF-CEM [2] = assay: Activity of 3-phosphoglycerate kinase from crude human CEM cell extract assessed as conversion of 1 umol of ADP to ATP per min; format: cell-free
Outline: (§1)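 CEM cell lysate (NP-40 lysis buffer, desalted on G-50) as enzyme source. Donors: 2 mM ATP for NDPK; 2 mM creatine phosphate for CK; 2 mM phosphoenolpyruvate for PK; for PGK, 1,3-bisphosphoglycerate made in situ by GAPDH. Activity in nmol/min/mg, normalized per unit (1 μmol ADP→ATP/min), then relative to D4TDP.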

[3] = biological target: Nucleoside diphosphate kinase A (Homo sapiens) (UniProt P15531); assay: Activity of human recombinant nm23H1
Outline: (§2)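 Recombinant human nm23-H1 and nm23-H2 (cloned from KB) and PGK (cloned from HepG2). Donor was 2 mM ATP for nm23; for PGK, 1,3-bisphosphoglycerate generated by GAPDH. Specific activity (nmol/min/mg) was normalized per unit (1 μmol ADP→ATP/min) and compared with D4TDP. Mean ± SD, n=3.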

Homo sapiens [4] = species: Homo sapiens; assay: Activity of human recombinant 3-phosphoglycerate kinase assessed as conversion of 1 umol of ADP to ATP per min; outline: as §2
[5] = biological target: Nucleoside diphosphate kinase B (Homo sapiens) (UniProt P22392); assay: Activity of human recombinant nm23H2; outline: as §2
[6] = biological target: Nucleoside diphosphate kinase B (Homo sapiens) (UniProt P22392); assay: Activity of human recombinant nm23H2 assessed as conversion of 1 umol of ADP to ATP per min; outline: as §2
CCRF-CEM [7] = assay: Activity of nucleoside diphosphate kinase from crude human CEM cell extract; format: cell-free; outline: as §1
CCRF-CEM [8] = assay: Activity of 3-phosphoglycerate kinase from crude human CEM cell extract; format: cell-free; outline: as §1
CCRF-CEM [9] = assay: Activity of nucleoside diphosphate kinase from crude human CEM cell extract assessed as conversion of 1 umol of ADP to ATP per min; format: cell-free; outline: as §1
CCRF-CEM [10] = assay: Activity of pyruvate kinase from crude human CEM cell extract; format: cell-free; outline: as §1
Homo sapiens [11] = species: Homo sapiens; assay: Activity of human recombinant 3-phosphoglycerate kinase; outline: as §2
[12] = biological target: Nucleoside diphosphate kinase A (Homo sapiens) (UniProt P15531); assay: Activity of human recombinant nm23H1 assessed as conversion of 1 umol of ADP to ATP per min; outline: as §2
CCRF-CEM [13] = assay: Activity of pyruvate kinase from crude human CEM cell extract assessed as conversion of 1 umol of ADP to ATP per min; format: cell-free; outline: as §1
[14] = biological target: T1, Thymidylate kinase (Homo sapiens); assay: Ratio of Kcat to Km of human recombinant TMPK relative to D4TMP
[15] = biological target: T1, Thymidylate kinase (Homo sapiens); assay: Ratio of Kcat to Km of human recombinant TMPK relative to […]
Outline: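 Substrate ranges were TMP 6.25–100 μM and analog MPs 6.25–250 μM. Reactions were stopped at various times with TCA and neutralized with trioctylamine/trichlorotrifluoroethane. Km and kcat came from Lineweaver-Burk plots. Relative efficiency is kcat/Km with D4TMP as 100%. Mean ± SD of three experiments.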

[16] = biological target: Nucleoside diphosphate kinase B (Homo sapiens) (UniProt P22392); assay: Activity of human recombinant nm23H2 assessed as phosphorylation efficiency relative to 4-ethynyl D4TDP; details: in the assay text read “relative to D4TDP” for “relative to 4-ethynyl D4TDP”; outline: as §2
Homo sapiens [17] = species: Homo sapiens; assay: Activity of human recombinant 3-phosphoglycerate kinase assessed as phosphorylation efficiency relative to 4-ethynyl D4TDP; details: in the assay text read “relative to D4TDP” for “relative to 4-ethynyl D4TDP”; outline: as §2
CCRF-CEM [18] = assay: Activity of nucleoside diphosphate kinase from crude human CEM cell extract assessed as phosphorylation efficiency relative to D4TDP; format: cell-free; outline: as §1
[19] = biological target: Nucleoside diphosphate kinase A (Homo sapiens) (UniProt P15531); assay: Activity of human recombinant nm23H1 assessed as phosphorylation efficiency relative to 4-ethynyl D4TDP; details: in the assay text read “relative to D4TDP” for “relative to 4-ethynyl D4TDP”; outline: as §2
CCRF-CEM [20] = assay: Activity of 3-phosphoglycerate kinase from crude human CEM cell extract assessed as phosphorylation efficiency relative to 4-ethynyl D4TDP; details: in the assay text read “relative to D4TDP” for “relative to 4-ethynyl D4TDP”; outline: as §1
CCRF-CEM [21] = assay: Activity of 3-phosphoglycerate kinase from crude human CEM cell extract assessed as phosphorylation efficiency relative to D4TDP
CCRF-CEM [22] = assay: Activity of creatine kinase from crude human CEM cell extract; format: cell-free; outline: as §1

Sequence of Nucleoside diphosphate kinase A (Homo sapiens) (P15531 whole entry): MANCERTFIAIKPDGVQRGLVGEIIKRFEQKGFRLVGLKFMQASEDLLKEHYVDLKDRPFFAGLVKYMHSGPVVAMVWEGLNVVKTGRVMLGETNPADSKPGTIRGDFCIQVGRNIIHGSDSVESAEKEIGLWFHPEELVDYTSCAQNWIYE
Sequence of Nucleoside diphosphate kinase B (Homo sapiens) (P22392 whole entry): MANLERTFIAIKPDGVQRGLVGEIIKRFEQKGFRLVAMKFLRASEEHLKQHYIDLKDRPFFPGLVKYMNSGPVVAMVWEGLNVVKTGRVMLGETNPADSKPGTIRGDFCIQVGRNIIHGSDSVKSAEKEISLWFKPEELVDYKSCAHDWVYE

SMILES	Activity (CCRF-CEM [2]) [nmol]	Activity [3] [nmol/min/mg]	Activity (Homo sapiens [4]) [nmol]	Activity [5] [nmol/min/mg]	Activity [6] [nmol]	Activity (CCRF-CEM [7]) [nmol/min/mg]	Activity (CCRF-CEM [8]) [nmol/min/mg]	Activity (CCRF-CEM [9]) [nmol]	Activity (Homo sapiens [11]) [nmol/min/mg]	Activity [12] [nmol]	also measured
Cc1cn([C@H]2C[C@H](N=[N+]=[N-])[C@@H](CO)O2)c(=O)[nH]c1=O	–	–	–	–	–	–	–	–	–	–	Activity [1]: 0.27 pmol
Cc1cn([C@H]2C=C[C@@H](COP(=O)(O)OP(=O)(O)O)O2)c(=O)[nH]c1=O	0.4	1500	0.0037	1700	1.2	1.1	4.2	0.42	10	1.2	Activity (CCRF-CEM [10]): 0.35 nmol/min/mg; Activity (CCRF-CEM [13]): 99 nmol
Cc1cn([C@H]2C[C@H](O)[C@@H](COP(=O)(O)O)O2)c(=O)[nH]c1=O	–	–	–	–	–	–	–	–	–	–	Activity [14]: 5600%
C#C[C@@]1(COP(=O)(O)O)C=C[C@H](n2cc(C)c(=O)[nH]c2=O)O1	–	–	–	–	–	–	–	–	–	–	Activity [15]: 8.8%
Cc1cn([C@H]2C[C@H](N=[N+]=[N-])[C@@H](COP(=O)(O)O)O2)c(=O)[nH]c1=O	–	–	–	–	–	–	–	–	–	–	Activity [14]: 59%
Cc1cn([C@@H]2C[C@H](N=[N+]=[N-])[C@@H](COP(=O)(O)OP(=O)(O)O)O2)c(=O)[nH]c1=O	0.025	107	0.005	131	0.1	0.018	0.26	0.007	14	0.08	Activity [16]: 7.6%; Activity (Homo sapiens [17]): 135%; Activity (CCRF-CEM [18]): 1.7%; Activity [19]: 7.2%; Activity (CCRF-CEM [20]): 6.2%
Cc1cn([C@H]2C[C@H](O)[C@@H](COP(=O)(O)OP(=O)(O)O)O2)c(=O)[nH]c1=O	2	1.3e+06	0.049	1.4e+06	1000	2700	21	1100	137	1000	Activity [16]: 83000%; Activity (CCRF-CEM [21]): 490%; Activity (Homo sapiens [17]): 1300%; Activity (CCRF-CEM [18]): 260000%; Activity [19]: 89000%
Nc1ncnc2c1ncn2[C@@H]1O[C@H](COP(=O)(O)OP(=O)(O)O)[C@@H](O)[C@H]1O	–	–	–	–	–	2500	10600	–	–	–	Activity (CCRF-CEM [22]): 2.5 nmol/min/mg; Activity (CCRF-CEM [10]): 3.6 nmol/min/mg
